Bioassay records as filed in PubChem BioAssay.
Shown are actives, neighbours in structure and some others; about 1.7% of the full set was active somewhere.
UCH37 inh: inhibitors of human UCH37 deubiquitinase, primary screen, biochemical, Ub-AMC cleavage, fluorescence | purified proteasome/UCH37 | inhibition, % (test concentration not listed) | 330,000 tested, 0.33% active | AID 588478, 2011;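 active means mean inhibition over replicate wells above about 20%, limit read from the data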
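Material: Human UCH37 enzyme supplied as purified proteasome complex | Schedule: 30 min preincubation with enzyme, 25 min cleavage at room temperature | Detection: AMC fluorescence 355/460 nm | Measure: % inhibition of Ub-AMC cleavage fluorescence | Controls: Wells without proteasome as full block, compound-free enzyme plus substrate as uninhibited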
PLCg1 inh: PLC-gamma1 enzyme inhibitors, primary screen, biochemical, fluorescence, purified enzyme | inhibition, % at 12.2 µM | fluorogenic substrate | 1-phosphatidylinositol 4,5-bisphosphate phosphodiesterase gamma-1 (Homo sapiens), P19174 | 370,000 tested, 0.84% active; in the data active means inhibition above about 9.5%
PLCb3 inh: human PLC-beta3 inhibitors, primary screen, biochemical, fluorescence | 1-phosphatidylinositol 4,5-bisphosphate phosphodiesterase beta-3 (Homo sapiens), Q01970 | Purified PLC-beta3, fluorogenic substrate | inhibition, % at 12.2 µM | 370,000 tested, 0.18% active | AID 720704, 2013; in the data active means inhibition above about 11%
Rpn11 block: Rpn11 (PSMD14) deubiquitinase inhibitors, primary screen, biochemical, fluorescence polarization, uHTS | human 26S proteasome, Ub4-pepOG fluorescence polarization; 20S core pre-blocked with epoxomicin | inhibition, % at 20 µM | AID 588493, 2011 | 360,000 tested, 0.59% active;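 active means inhibition at 20 µM, scaled to each plate's controls, above about 33%, limit read from the data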
Rpn11 confirm: Rpn11 (PSMD14) deubiquitinase inhibitors, confirmation, biochemical, fluorescence polarization, single concentration; AID 602318, 2012; shares compounds with Rpn11 block; purified human 26S proteasome, Ub4-pepOG fluorescence polarization; proteasome pretreated with epoxomicin; inhibition, % at 20 µM; 1,900 tested, 29% active
MMP-2 inh: MMP-2 enzyme inhibition, confirmation, counter-screen for RPN11 inhibitor project, biochemical, fluorescence, single concentration. shares compounds with Rpn11 block. recombinant MMP-2, FRET peptide cleavage fluorescence. inhibition, % at 20 µM. 1,900 tested, 4% active;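 further: human MMP-2 activated beforehand with APMA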
Target sequence (P08253 whole entry, looked up): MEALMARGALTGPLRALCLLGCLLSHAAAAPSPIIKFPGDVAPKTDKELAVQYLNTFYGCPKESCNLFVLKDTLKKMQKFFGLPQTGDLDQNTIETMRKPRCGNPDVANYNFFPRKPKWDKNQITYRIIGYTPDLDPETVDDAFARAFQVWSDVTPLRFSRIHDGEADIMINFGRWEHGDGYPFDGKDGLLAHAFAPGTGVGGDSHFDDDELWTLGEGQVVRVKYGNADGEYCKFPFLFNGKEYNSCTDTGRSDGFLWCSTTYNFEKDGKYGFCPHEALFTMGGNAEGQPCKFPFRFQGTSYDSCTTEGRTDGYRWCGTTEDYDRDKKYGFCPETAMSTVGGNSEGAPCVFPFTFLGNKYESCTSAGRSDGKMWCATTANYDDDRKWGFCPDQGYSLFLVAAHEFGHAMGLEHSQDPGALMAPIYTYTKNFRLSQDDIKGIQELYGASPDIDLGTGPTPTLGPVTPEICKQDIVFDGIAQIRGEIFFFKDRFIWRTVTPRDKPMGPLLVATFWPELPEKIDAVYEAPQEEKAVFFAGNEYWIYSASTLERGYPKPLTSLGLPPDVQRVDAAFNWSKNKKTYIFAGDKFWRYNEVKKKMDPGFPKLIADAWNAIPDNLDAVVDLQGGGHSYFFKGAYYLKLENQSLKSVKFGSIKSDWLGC
Thrombin FP: bovine thrombin protease inhibition, confirmation, counter-screen for Rpn11 inhibitor project, biochemical, fluorescence polarization, single concentration. shares compounds with Rpn11 block. 1,900 tested, 13% active. inhibition, % at 20 µM. AID 602333, 2012. bovine thrombin cleavage of Ub4-pepOG;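 active means mean inhibition at least 40% at 20 µM, or signal 3 deviations below plate average, so some actives read negative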
A number is an active result; – = inactive; · = no result given; + = active, no number. Unless noted, no stated cut-off is given here; in the data, active means inhibition above about 40%; inactive means the rest.

SMILES	UCH37 inh	PLCg1 inh	PLCb3 inh	Rpn11 block	Rpn11 confirm	MMP-2 inh	Thrombin FP
N#CC1=C(N)Oc2cc(O)c(Cl)cc2C1c1cccnc1 (stereo not drawn)	–	–	–	57	–	–	–
COc1ccccc1N1C(=N)S/C(=C\c2ccc(-c3ccccc3C(=O)O)o2)C1=O	–	–	–	70	74	–	47
CC(=NNC(=O)c1c(Cl)c(C)nn1C)c1cccc(NC(=O)COc2ccc(Cl)cc2)c1	–	·	·	·	·	·	·
CCCCCCCC[n+]1cccc(C(=O)N(CC)CC)c1	–	–	–	–	·	·	·
COc1ccc(/C=C2\SC(=S)N(CCCC(=O)Nc3cccc(C(=O)O)c3)C2=O)cc1OC	–	–	–	54	83	–	66
Cn1c2ccccc2c2cc(C(=O)OCC(=O)N3CC(=O)Nc4ccccc43)sc21	–	–	–	65	121	–	88
CC(CCc1ccc2c(c1)OCO2)=NN=C(N)SC1CC(=O)N(c2ccccc2F)C1=O (stereo not drawn)	–	·	·	·	·	·	·
COc1cccc(C(=O)NN=C2SCC(=O)N2CCc2ccc(OC)c(OC)c2)c1	–	·	·	·	·	·	·
O=C(CSc1cccc2cccnc12)N1CCCC1	–	–	–	71	–	–	–
O=C(NN=Cc1cccs1)C1CC(=O)N(c2ccccc2)C1 (stereo not drawn)	–	·	·	·	·	·	·
Cc1ccc(C=Nn2c(C)nc3ccccc3c2=O)s1	–	·	·	·	·	·	·
COc1ccc(-c2nn(CCC(=O)O)cc2/C=C2\SC(N)=NC2=O)cc1	–	–	–	47	–	–	–
Cc1cccc(NC2=C/C(=N/S(=O)(=O)c3cccs3)c3ccccc3C2=O)c1	·	–	–	–	·	·	·
Cc1ccn2c(C(=O)NN=Cc3ccc4c(c3)OCO4)c(C)nc2c1	–	·	·	·	·	·	·
Cc1cc(Cl)ccc1Oc1ccccc1C(=O)CC#N	–	–	–	56	–	–	–
COc1ccc2nc(N3C(=O)/C(=C/c4ccc(Cl)cc4)NC3=S)sc2c1	–	–	–	77	56	–	–
COc1ccc(C2C(C#N)=C(N)Oc3cc(O)ccc32)cc1Cl (stereo not drawn)	–	–	–	59	–	–	–
Cc1nn(CC(=O)c2ccc(Cl)s2)c(C)c1[N+](=O)[O-]	–	–	–	44.2	–	–	–
CCN(CC)CCOC(=O)c1ccc(N/C=C(/C#N)c2nc(-c3ccc(OC)c(OC)c3)cs2)cc1	–	–	–	95	70	–	57
O=C(N/N=C/c1cn(-c2ccccc2)nc1-c1ccc2c(c1)OCCO2)c1ccncc1	·	–	–	82.4	–	–	–
O=C(CCN1C(=O)NC2(CCCC2)C1=O)Nc1ccc(-c2nc3ccccc3s2)cc1	–	–	–	53	61	–	48
Cc1cc(Br)ccc1OCC(=O)NNC(=O)c1ccc(NC(=O)C2CC2)cc1	–	–	–	55	–	–	–
CCCCC(=O)NN=Cc1sccc1C	–	·	·	·	·	·	·
O=C(O)c1cccc(NC2=Nc3cccc4cccc2c34)c1	–	–	–	–	·	·	·
O=[N+]([O-])c1ccc(NN=Cc2sc(N3CCOCC3)nc2-c2ccccc2)c(S(=O)(=O)Nc2ccc(Cl)cc2)c1	–	·	·	·	·	·	·
SMILES	UCH37 inh	PLCg1 inh	PLCb3 inh	Rpn11 block	Rpn11 confirm	MMP-2 inh	Thrombin FP
CN(Cc1cn(C)nc1-c1ccc(Oc2ccccc2)cc1)Cc1cnc2ccccn12	–	–	–	–	·	·	·
O=C(Cn1cc(C(=O)COc2ccccc2)c2ccccc21)NCc1ccco1	–	–	–	38	60	–	–
COc1ccc2c(C)cc(SCC(=O)N3CCOCC3)nc2c1	–	–	–	40	41	–	–
CC(=NNC(=O)c1cnccn1)c1cccs1	–	·	·	·	·	·	·
Cc1cc(N2CCCC2)ccc1NC(=O)COc1ccccc1	–	–	–	–	·	·	·
CCOC(=O)C1=C(N)n2c(s/c(=C\c3ccncc3)c2=O)=C(C(=O)OCC)C1c1ccncc1 (stereo not drawn)	·	–	–	–	·	·	·
C#CCOCCOCCOCCNc1nc(N2CCN(C(=O)[C@H]([C@@H](C)CC)n3cc([C@@H](N)CC(C)C)nn3)CC2)nc(N2CCN(C(=O)[C@H](Cc3cc4ccccc4[nH]3)n3cc([C@@H](N)Cc4ccc(O)cc4)nn3)CC2)n1	–	·	·	·	·	·	·
Cc1cc(SCc2ccc(Cl)cc2Cl)nc(=O)[nH]1	–	–	–	52	–	–	–
CC1CC(=NN2C(=O)CSC2=S)CC(C)(C)C1 (stereo not drawn)	–	·	·	·	·	·	·
COc1ccc(OC)c(/C=N/n2c(COc3ccccc3)n[nH]c2=S)c1	·	–	–	–	·	·	·
CC(=O)c1cn(CC(=O)NCc2ccco2)c2ccccc12	–	–	–	–	·	·	·
CC(=O)N/C(=N/c1nc(C)cc(C)n1)Nc1ccc(Cl)cc1Cl	–	·	·	·	·	·	·
CC(CC1CC(COCC(C)C)OC1=O)=NNc1nc(-c2ccccc2)cs1 (stereo not drawn)	–	·	·	·	·	·	·
CC1(C)Oc2ccc(C(=O)N3CCCC3)cc2N(CC(=O)NCc2ccccc2)C1=O	–	–	–	–	·	·	·
CC(=O)C1=C(C)NC(SCC(=O)c2ccc(Cl)c(Cl)c2)=C(C#N)C1c1ccco1 (stereo not drawn)	–	–	–	41	–	45	–
Cc1ccc(NS(=O)(=O)c2cc([N+](=O)[O-])ccc2N/N=C/c2sc(N3CCOCC3)nc2-c2ccccc2)c(C)c1	·	–	–	43.6	–	–	–
CCOc1ccc2nc(N3C(=O)CNC3=S)sc2c1	–	–	–	–	·	·	·
CC1(C)N=C(N)N=C(N)N1c1ccccc1	–	–	–	–	·	·	·
O=C(NN=Cc1ccc([N+](=O)[O-])cc1)c1ccc2nc[nH]c2c1	–	·	·	·	·	·	·
COc1cc(C(=O)NN=Cc2ccc(OC)c(CN3CCN(c4ccc(F)cc4)CC3)c2)ccc1O	–	·	·	·	·	·	·
COc1cc(/C=C2\SC(N)=NC2=O)cc(Cl)c1O	–	–	–	114.0	76.0	–	57.3
O=C(O)CN1C(=O)/C(=C\c2cc(Br)ccc2OCc2ccccc2Cl)SC1=S	–	–	–	–	·	·	·
C[n+]1ccc(C(=O)NN=Cc2ccco2)cc1	–	·	·	·	·	·	·
CCc1sc(N(C(=O)Cc2ccccc2)c2ccccc2)nc1-c1ccccc1	–	–	–	–	·	·	·
COc1ccc(O[C@H]2C=C[C@@H](c3ccccc3)O[C@@H]2COC(=O)CCC(C)=NO[C@@H](C)CN2CCCCc3nc(C)c(C)cc32)cc1	–	·	·	·	·	·	·
Fc1ccccc1-c1nc(-c2ccccc2)no1	–	–	–	45.6	–	–	–
COc1ccccc1NC(=O)C(=O)NN=C(C)CC(=O)Nc1ccccc1C(F)(F)F	–	·	·	·	·	·	·
CCCSC1=N/C(=C\c2ccc3c(c2)OCO3)C(=O)S1	–	–	–	–	·	·	·
